Measurements published in ChEMBL document CHEMBL5356951, “Semisynthetic polymyxins with potent antibacterial activity and reduced kidney cell toxicity” (RSC Med Chem, 2023).
≈ marks a conversion by molar mass, not a printed value. Positions of bridges follow the written chain, without caps; N, C: chain ends. Non-standard residues stand in square brackets, D forms with d. Residues, ends and D or L forms follow the SMILES beside them. *: point of attachment. X1 = CC[C@H](C)CCCCC(=O)*; Dab = NCC[C@H](N)C(=O)O

What was measured:
Acinetobacter baumannii [1] = experiment: Antibacterial activity against Acinetobacter baumannii ATCC 17978 assessed as bacterial growth inhibition by broth microdilution assay; assay type: functional
Method in brief: (§1)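 Broth microdilution MIC. Strains grown overnight on blood agar at 37 °C, colonies suspended in TSB and grown to OD600 0.5. Compounds dissolved in DMSO (6.4 mg mL−1 stock), diluted serially in CAMHB (12.5 μg mL−1 Mg2+, 20 μg mL−1 Ca2+) on polypropylene plates. Final inoculum 10^6 CFU mL−1, 37 °C under gas-permeable membrane. MIC is the lowest concentration with no visible growth, consistent across at least triplicate experiments.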

Klebsiella pneumoniae [2] = experiment: Antibacterial activity against Klebsiella pneumoniae NCTC 13443 assessed as bacterial growth inhibition by broth microdilution assay; assay type: functional
Method in brief: (§2)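 Broth microdilution. Bacteria from glycerol stocks were grown overnight on blood agar at 37 °C, then colonies were suspended in TSB and grown to OD600 0.5. Compounds were dissolved in DMSO at 6.4 mg mL−1 (stock) and serially diluted in CAMHB (Mg2+ 12.5, Ca2+ 20 μg mL−1) in polypropylene plates. Inoculum was 10^6 CFU mL−1 final, incubated at 37 °C. MIC = lowest concentration without visible growth; values consistent across at least triplicate experiments.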

Escherichia coli [3] = experiment: Antibacterial activity against Escherichia coli 1313 assessed as bacterial growth inhibition by broth microdilution assay; assay type: functional; method in brief: as §2
[4] = Cytotoxicity against human ciPTEC cells assessed as reduction in cell viability at 250 uM incubated for 24 hrs by PrestoBlue reagent based fluorescence assay; assay type: toxicity
Method in brief: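 Differentiated ciPTEC-14.4 (conditionally immortalized) cells were washed with HBSS and then exposed to 250 μM compound in serum-free supplemented DMEM/F-12 for 24 h at 37 °C. After an HBSS wash, cells were incubated with 10% PrestoBlue in HBSS at 37 °C in the dark. Fluorescence was read at ex 530/em 590 nm, background-corrected, and expressed relative to medium-only cells; triplicates.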

[5] = Cytotoxicity against human ciPTEC cells assessed as reduction in cell viability incubated for 24 hrs by PrestoBlue reagent based fluorescence assay; assay type: toxicity; settings: read-out: TC50
Method in brief: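 ciPTEC-14.4 cells, differentiated, were treated for 24 h at 37 °C with compound at 100, 250, 500 or 1000 μM in serum-free DMEM/F-12 with insulin, transferrin, selenium, hydrocortisone, EGF and triiodothyronine. Viability was measured with 10% PrestoBlue in HBSS (fluorescence ex 530/em 590 nm), corrected for reagent background and normalized to untreated, medium-only control.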

Pseudomonas aeruginosa [6] = experiment: Antibacterial activity against Pseudomonas aeruginosa NRZ 03961 assessed as bacterial growth inhibition by broth microdilution assay; assay type: functional; method in brief: as §2
Acinetobacter baumannii [7] = experiment: Antibacterial activity against Acinetobacter baumannii 2018-006 assessed as bacterial growth inhibition by broth microdilution assay; assay type: functional; method in brief: as §1
Escherichia coli [8] = experiment: Antibacterial activity against Escherichia coli ATCC 25922 assessed as bacterial growth inhibition by broth microdilution assay; assay type: functional; method in brief: as §2
Acinetobacter baumannii [9] = experiment: Antibacterial activity against Acinetobacter baumannii ATCC 19606 assessed as bacterial growth inhibition by broth microdilution assay; assay type: functional; method in brief: as §1
Escherichia coli [10] = experiment: Antibacterial activity against multidrug-resistant Escherichia coli NCTC 13846 assessed as bacterial growth inhibition by broth microdilution assay; assay type: functional; method in brief: as §1
Pseudomonas aeruginosa [11] = experiment: Antibacterial activity against Pseudomonas aeruginosa NRZ 08418 assessed as bacterial growth inhibition by broth microdilution assay; assay type: functional; method in brief: as §2
Klebsiella pneumoniae [12] = experiment: Antibacterial activity against Klebsiella pneumoniae ATCC 13883 assessed as bacterial growth inhibition by broth microdilution assay; assay type: functional; method in brief: as §2
Klebsiella pneumoniae [13] = experiment: Antibacterial activity against Klebsiella pneumoniae JS-123 assessed as bacterial growth inhibition by broth microdilution assay; assay type: functional; method in brief: as §2
Acinetobacter baumannii [14] = experiment: Antibacterial activity against multidrug-resistant Acinetobacter baumannii assessed as bacterial growth inhibition by broth microdilution assay; assay type: functional; method in brief: as §1
Pseudomonas aeruginosa [15] = experiment: Antibacterial activity against Pseudomonas aeruginosa ATCC 27853 assessed as bacterial growth inhibition by broth microdilution assay; assay type: functional; method in brief: as §2
Escherichia coli [16] = experiment: Synergistic antibacterial activity against polymyxin-resistant Escherichia coli assessed as fractional inhibitory concentration index incubated for 18 hrs in presence of erythromycin by checkerboard assay; assay type: functional
Method in brief: (§3)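 8 × 8 checkerboard (64 combinations, each in triplicate) against E. coli EQAS mcr-2, grown to OD600 0.5 in TSB after overnight blood agar culture. Antibiotic and synergist serially diluted in CAMHB (12.5 μg mL−1 Mg2+, 20 μg mL−1 Ca2+), inoculum 10^6 CFU mL−1, 37 °C for 18 h. OD600 normalized to growth and no-growth controls. FICi calculated from minimal synergistic concentrations and single-agent MICs; ≤0.5 taken as synergy.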

Escherichia coli [17] = experiment: Synergistic antibacterial activity against polymyxin-resistant Escherichia coli assessed as fractional inhibitory concentration index incubated for 18 hrs in presence of novobiocin by checkerboard assay; assay type: functional; method in brief: as §3
Escherichia coli [18] = experiment: Synergistic antibacterial activity against polymyxin-resistant Escherichia coli assessed as fractional inhibitory concentration index incubated for 18 hrs in presence of rifampicin by checkerboard assay; assay type: functional; method in brief: as §3

Row | SMILES | MIC (Acinetobacter baumannii [1]) [mg/L] | MIC (Klebsiella pneumoniae [2]) [mg/L] | MIC (Escherichia coli [3]) [mg/L] | Activity [4] [%] | CC50 at 24 h [5] [µM] | MIC (Pseudomonas aeruginosa [6]) [mg/L] | MIC (Acinetobacter baumannii [7]) [mg/L] | MIC (Escherichia coli [8]) [mg/L] | MIC (Acinetobacter baumannii [9]) [mg/L] | MIC (Escherichia coli [10]) [mg/L] | MIC (Pseudomonas aeruginosa [11]) [mg/L] | MIC (Klebsiella pneumoniae [12]) [mg/L] | MIC (Klebsiella pneumoniae [13]) [mg/L] | MIC (Acinetobacter baumannii [14]) [mg/L] | MIC (Pseudomonas aeruginosa [15]) [mg/L] | fractional inhibitory concentration index (FICI) (Escherichia coli [16]) | fractional inhibitory concentration index (FICI) (Escherichia coli [17]) | fractional inhibitory concentration index (FICI) (Escherichia coli [18])
1 | CC[C@H](C)CCCCC(=O)N[C@@H](CCN)C(=O)N[C@H](C(=O)N[C@@H](CCN)C(=O)N[C@H]1CCNC(=O)[C@H]([C@@H](C)O)NC(=O)[C@H](CCN)NC(=O)[C@H](CCN)NC(=O)[C@H](CC(C)C)NC(=O)[C@@H](Cc2ccccc2)NC(=O)[C@H](CCN)NC1=O)[C@@H](C)O (X1-[Dab]T[Dab][Dab][Dab][dF]L[Dab][Dab]T; lactam 4-C) | 0.25 (≈ 0.208 µM) | 0.5 (≈ 0.415 µM) | 0.125 (≈ 0.104 µM) | 85 | 1480 | 1 (≈ 0.831 µM) | 0.125 (≈ 0.104 µM) | 1 (≈ 0.831 µM) | 0.25 (≈ 0.208 µM) | 4 (≈ 3.32 µM) | 1 (≈ 0.831 µM) | 0.25 (≈ 0.208 µM) | 0.25 (≈ 0.208 µM) | 0.5 (≈ 0.415 µM) | 1 (≈ 0.831 µM) |  |  | 
2 | CC(C)C[C@@H]1NC(=O)[C@@H](Cc2ccccc2)NC(=O)[C@H](CCN)NC(=O)[C@@H](NC(=O)[C@H](CCN)NC(=O)[C@@H](NC(=O)[C@H](N)CSSCc2cccc(Cl)c2)[C@@H](C)O)CCNC(=O)[C@H]([C@@H](C)O)NC(=O)[C@H](CCN)NC(=O)[C@H](CCN)NC1=O | 1 (≈ 0.818 µM) | 0.25 (≈ 0.204 µM) | 0.125 (≈ 0.102 µM) | > 50 |  | 1 (≈ 0.818 µM) | 2 (≈ 1.64 µM) | 1 (≈ 0.818 µM) | 1 (≈ 0.818 µM) | 4 (≈ 3.27 µM) | 2 (≈ 1.64 µM) | 0.5 (≈ 0.409 µM) | 0.25 (≈ 0.204 µM) | 4 (≈ 3.27 µM) | 4 (≈ 3.27 µM) |  |  | 
3 | CC(C)CCSSC[C@@H](N)C(=O)N[C@H](C(=O)N[C@@H](CN)C(=O)N[C@H]1CCNC(=O)[C@H]([C@@H](C)O)NC(=O)[C@H](CCN)NC(=O)[C@H](CCN)NC(=O)[C@H](CC(C)C)NC(=O)[C@@H](Cc2ccccc2)NC(=O)[C@H](CCN)NC1=O)[C@@H](C)O | 0.25 (≈ 0.217 µM) | 0.25 (≈ 0.217 µM) | ≤ 0.125 |  | 130 | 1 (≈ 0.866 µM) | 0.25 (≈ 0.217 µM) | 1 (≈ 0.866 µM) | 0.25 (≈ 0.217 µM) | 4 (≈ 3.46 µM) | 1 (≈ 0.866 µM) | 0.25 (≈ 0.217 µM) | 0.25 (≈ 0.217 µM) | 0.25 (≈ 0.217 µM) | 1 (≈ 0.866 µM) | 0.27 | 0.19 | 0.14
4 | CC(C)C[C@@H]1NC(=O)[C@@H](Cc2ccccc2)NC(=O)[C@H](CCN)NC(=O)[C@@H](NC(=O)[C@H](CCN)NC(=O)[C@@H](NC(=O)[C@H](N)CSSCCC2CCCCC2)[C@@H](C)O)CCNC(=O)[C@H]([C@@H](C)O)NC(=O)[C@H](CCN)NC(=O)[C@H](CCN)NC1=O | 1 (≈ 0.827 µM) | 2 (≈ 1.65 µM) | 2 (≈ 1.65 µM) | > 50 |  | 4 (≈ 3.31 µM) | 0.5 (≈ 0.414 µM) | 1 (≈ 0.827 µM) | 0.5 (≈ 0.414 µM) | 8 (≈ 6.62 µM) | 4 (≈ 3.31 µM) | 1 (≈ 0.827 µM) | 2 (≈ 1.65 µM) | 1 (≈ 0.827 µM) | 2 (≈ 1.65 µM) |  |  | 
5 | CC(C)C[C@@H]1NC(=O)[C@@H](Cc2ccccc2)NC(=O)[C@H](CCN)NC(=O)[C@@H](NC(=O)[C@@H](CCN)NC(=O)[C@@H](NC(=O)[C@H](N)CSSCCC2CCCCC2)[C@@H](C)O)CCNC(=O)[C@H]([C@@H](C)O)NC(=O)[C@H](CCN)NC(=O)[C@H](CCN)NC1=O | 1 (≈ 0.827 µM) | 1 (≈ 0.827 µM) | 0.5 (≈ 0.414 µM) |  |  | 2 (≈ 1.65 µM) | 0.5 (≈ 0.414 µM) | 2 (≈ 1.65 µM) | 0.5 (≈ 0.414 µM) | 4 (≈ 3.31 µM) | 2 (≈ 1.65 µM) | 1 (≈ 0.827 µM) | 1 (≈ 0.827 µM) | 1 (≈ 0.827 µM) | 2 (≈ 1.65 µM) |  |  | 
6 | CC(C)CCSSC[C@@H](N)C(=O)N[C@H](C(=O)N[C@@H](CCN)C(=O)N[C@H]1CCNC(=O)[C@H]([C@@H](C)O)NC(=O)[C@H](CCN)NC(=O)[C@H](CCN)NC(=O)[C@H](CC(C)C)NC(=O)[C@@H](Cc2ccccc2)NC(=O)[C@H](CCN)NC1=O)[C@@H](C)O | 1 (≈ 0.856 µM) | 0.5 (≈ 0.428 µM) | ≤ 0.125 | > 50 |  | 2 (≈ 1.71 µM) | 0.5 (≈ 0.428 µM) | 1 (≈ 0.856 µM) | 0.5 (≈ 0.428 µM) | 8 (≈ 6.85 µM) | 1 (≈ 0.856 µM) | 0.5 (≈ 0.428 µM) | 0.25 (≈ 0.214 µM) | 1 (≈ 0.856 µM) | 1 (≈ 0.856 µM) |  |  | 
7 | CC(C)C[C@@H]1NC(=O)[C@@H](Cc2ccccc2)NC(=O)[C@H](CCN)NC(=O)[C@@H](NC(=O)[C@@H](CO)NC(=O)[C@@H](NC(=O)[C@H](N)CSSCc2cccc(Cl)c2)[C@@H](C)O)CCNC(=O)[C@H]([C@@H](C)O)NC(=O)[C@H](CCN)NC(=O)[C@H](CCN)NC1=O | 0.5 (≈ 0.413 µM) | 0.5 (≈ 0.413 µM) | 0.5 (≈ 0.413 µM) |  |  | 8 (≈ 6.61 µM) | 0.5 (≈ 0.413 µM) | 2 (≈ 1.65 µM) | 0.5 (≈ 0.413 µM) | 8 (≈ 6.61 µM) | 4 (≈ 3.31 µM) | 1 (≈ 0.827 µM) | 0.25 (≈ 0.207 µM) | 0.5 (≈ 0.413 µM) | 4 (≈ 3.31 µM) |  |  | 
